{"data": "Measured values gathered from unrelated publications", "target": "Dual specificity protein kinase CLK2 (CLK2, Homo sapiens, UniProt P49760)", "technique": "competition with immobilised ligand"}
{"SMILES": "FC(F)(F)Oc1cccc(-c2cnc3ccc(-c4ccncc4)nn23)c1", "read-out": "cell-free assay", "concentration": "5 µM", "remaining binding [%]": 6.2}
{"SMILES": "CCOC(=O)c1cc2cc(-c3cc(C(=O)NCc4ccc(C(=O)O)cc4)nn3C)ccc2[nH]1", "read-out": "cell-free assay", "concentration": "0.1 µM", "remaining binding [%]": 96}
{"SMILES": "Nc1ncc2c(n1)-c1c([nH]c3ccc(C#CC4CC4)cc13)CCCC2", "read-out": "binding", "concentration": "1 µM", "remaining binding [%]": 96}
{"SMILES": "Cc1cc(C)c(-n2ccn3nc(-c4cccnc4)cc23)cc1NC(=O)c1cc(C#N)cc(S(F)(F)(F)(F)F)c1", "read-out": "cell-free assay", "concentration": "0.1 µM", "remaining binding [%]": 91}
{"SMILES": "O=C(c1ccc(Nc2ncc(Cl)c(-c3ccc(Cl)s3)n2)cc1)N1CCC(N2CCCC2)CC1", "read-out": "binding", "concentration": "1 µM", "remaining binding [%]": 5.2}
{"SMILES": "COc1ncc2cc3ccccc3nc2c1C#N", "read-out": "cell-free assay", "concentration": "5 µM", "remaining binding [%]": 76}
{"SMILES": "O=C(Nc1c[nH]nc1C(=O)NC1CCNCC1)c1cc(F)cc(F)c1", "read-out": "binding", "concentration": "1 µM", "remaining binding [%]": 100}
{"SMILES": "COc1cnc(Nc2cccc(S(N)(=O)=O)c2)nc1N1CCN(c2ccccc2)C(=O)C1", "read-out": "binding", "concentration": "1 µM", "remaining binding [%]": 76}
{"SMILES": "C[C@H](NC(=O)c1cnc2n1[C@](C)(Cc1ccc(C#N)cc1)C(=O)N2c1cc(Cl)c(F)c(Cl)c1)C(=O)NC1(c2ccccn2)CC1", "read-out": "cell-free assay", "concentration": "1 µM", "remaining binding [%]": 97}
{"SMILES": "Cc1cnc(Nc2ccc(C(=O)N3CCC(N4CCCC4)CC3)cc2)nc1-c1cc2ccccc2s1", "read-out": "binding", "concentration": "1 µM", "remaining binding [%]": 8.8}
{"SMILES": "Nc1c(C(=O)NCc2ccc(C(=O)NCCCC3CCCCC3)cc2)cnn1-c1ccccc1", "read-out": "cell-free assay", "concentration": "0.1 µM", "remaining binding [%]": 100}
{"SMILES": "COc1cnc(Nc2cccc(S(N)(=O)=O)c2)nc1N1CCN(c2ccccc2)CC1", "read-out": "binding", "concentration": "1 µM", "remaining binding [%]": 99}
{"SMILES": "O=C(c1ccc(Nc2ncc(Cl)c(-c3cc4ccccc4s3)n2)cc1)N1CCC(N2CCCC2)CC1", "read-out": "binding", "concentration": "1 µM", "remaining binding [%]": 6.7}
